Laboratory results from ChEMBL document CHEMBL1158167, “Synthesis, binding properties and receptor docking of 4-halo-6-[2-(4-arylpiperazin-1-yl)ethyl]-1H-benzimidazoles, mixed ligands of D2 and 5-HT1A receptors” (Eur J Med Chem, 2008).

Molecular target: D(1A) dopamine receptor (Bos taurus, UniProt Q95136)
Test: Displacement of [3H]SCH23390 from dopamine D1 receptor in bovine caudate nuclei synaptosomal membrane by liquid scintillation spectrometry

D(1A) dopamine receptor, sequence (Q95136 whole entry): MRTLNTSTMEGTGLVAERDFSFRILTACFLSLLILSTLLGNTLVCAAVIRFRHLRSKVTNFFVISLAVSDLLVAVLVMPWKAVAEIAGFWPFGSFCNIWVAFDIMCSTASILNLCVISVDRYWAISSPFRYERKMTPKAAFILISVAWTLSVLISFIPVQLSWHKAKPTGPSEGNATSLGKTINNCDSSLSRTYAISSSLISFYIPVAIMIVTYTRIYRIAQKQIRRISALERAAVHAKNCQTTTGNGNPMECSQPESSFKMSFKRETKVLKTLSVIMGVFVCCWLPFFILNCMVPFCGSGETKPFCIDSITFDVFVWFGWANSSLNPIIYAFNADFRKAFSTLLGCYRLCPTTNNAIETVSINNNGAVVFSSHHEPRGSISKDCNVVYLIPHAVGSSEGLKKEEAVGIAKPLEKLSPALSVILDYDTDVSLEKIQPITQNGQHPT

Structure (SMILES)	Ki [nM]
FC(F)(F)c1cccc(N2CCN(CCc3cc(Cl)c4nc[nH]c4c3)CC2)c1	> 1000
Brc1cc(CCN2CCN(c3ccccc3)CC2)cc2[nH]cnc12	> 1000
Clc1ccccc1N1CCN(CCc2cc(Cl)c3nc[nH]c3c2)CC1	> 1000
COc1ccccc1N1CCN(CCc2cc(Br)c3nc[nH]c3c2)CC1	> 1000
COc1ccccc1N1CCN(CCc2cc(Cl)c3nc[nH]c3c2)CC1	> 1000
FC(F)(F)c1cccc(N2CCN(CCc3ccc4nc[nH]c4c3)CC2)c1	> 1000
Brc1cc(CCN2CCN(c3ncccn3)CC2)cc2[nH]cnc12	> 1000
Clc1cc(CCN2CCN(c3ncccn3)CC2)cc2[nH]cnc12	> 1000
Clc1cc(CCN2CCN(c3ccccc3)CC2)cc2[nH]cnc12	> 1000
c1ccc(N2CCN(CCc3ccc4nc[nH]c4c3)CC2)cc1	> 1000
FC(F)(F)c1cccc(N2CCN(CCc3cc(Br)c4nc[nH]c4c3)CC2)c1	> 1000
Clc1ccccc1N1CCN(CCc2cc(Br)c3nc[nH]c3c2)CC1	> 1000

Molecular target: D(2) dopamine receptor (Bos taurus, UniProt P20288)
Test: Displacement of [3H]Spiperone from dopamine D2 receptor in bovine caudate nuclei synaptosomal membrane by liquid scintillation spectrometry
In short: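 Membranes (0.7 mg/ml protein) incubated 20 min at 37 °C with 0.2 nM [3H]spiperone and 8–10 test compound concentrations (10^-5–10^-10 M). Ketanserin […] blocks 5-HT2 sites. Nonspecific binding defined with […] (+)-butaclamol. GF/C filtration, scintillation counting. Ki; 3–4 experiments in triplicate.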

D(2) dopamine receptor, sequence (P20288 whole entry): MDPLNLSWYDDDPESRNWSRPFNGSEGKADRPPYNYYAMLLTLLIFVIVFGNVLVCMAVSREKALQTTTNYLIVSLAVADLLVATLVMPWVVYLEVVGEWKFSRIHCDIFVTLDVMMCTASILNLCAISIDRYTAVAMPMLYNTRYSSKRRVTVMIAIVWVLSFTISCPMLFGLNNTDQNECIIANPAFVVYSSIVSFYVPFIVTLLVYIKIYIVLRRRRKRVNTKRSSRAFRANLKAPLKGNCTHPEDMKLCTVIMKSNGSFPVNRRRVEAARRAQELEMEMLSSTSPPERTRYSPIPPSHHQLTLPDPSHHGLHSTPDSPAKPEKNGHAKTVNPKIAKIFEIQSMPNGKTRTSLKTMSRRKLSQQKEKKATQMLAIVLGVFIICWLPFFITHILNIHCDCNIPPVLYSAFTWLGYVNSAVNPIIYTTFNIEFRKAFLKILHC

Structure (SMILES)	Ki [nM]
FC(F)(F)c1cccc(N2CCN(CCc3cc(Cl)c4nc[nH]c4c3)CC2)c1	200
Brc1cc(CCN2CCN(c3ccccc3)CC2)cc2[nH]cnc12	61.9
Clc1ccccc1N1CCN(CCc2cc(Cl)c3nc[nH]c3c2)CC1	19.1
c1cnc(N2CCN(CCc3ccc4nc[nH]c4c3)CC2)nc1	> 1000
COc1ccccc1N1CCN(CCc2cc(Br)c3nc[nH]c3c2)CC1	0.56
Clc1ccccc1N1CCN(CCc2ccc3nc[nH]c3c2)CC1	59.7
COc1ccccc1N1CCN(CCc2cc(Cl)c3nc[nH]c3c2)CC1	5.49
FC(F)(F)c1cccc(N2CCN(CCc3ccc4nc[nH]c4c3)CC2)c1	273
Brc1cc(CCN2CCN(c3ncccn3)CC2)cc2[nH]cnc12	26.7
Clc1cc(CCN2CCN(c3ncccn3)CC2)cc2[nH]cnc12	550
COc1ccccc1N1CCN(CCc2ccc3nc[nH]c3c2)CC1	13.1
Clc1cc(CCN2CCN(c3ccccc3)CC2)cc2[nH]cnc12	84.7
c1ccc(N2CCN(CCc3ccc4nc[nH]c4c3)CC2)cc1	138
FC(F)(F)c1cccc(N2CCN(CCc3cc(Br)c4nc[nH]c4c3)CC2)c1	5.77
Clc1ccccc1N1CCN(CCc2cc(Br)c3nc[nH]c3c2)CC1	84.7

Molecular target: not listed separately
Test: Displacement of [3H]8-OH-DPAT from 5HT1A receptor in bovine hippocampi synaptosomal membrane by liquid scintillation spectrometry
Format: tissue-based, Bos taurus, Hippocampus

Structure (SMILES)	Ki [nM]
FC(F)(F)c1cccc(N2CCN(CCc3cc(Cl)c4nc[nH]c4c3)CC2)c1	20.7
Brc1cc(CCN2CCN(c3ccccc3)CC2)cc2[nH]cnc12	24.1
Clc1ccccc1N1CCN(CCc2cc(Cl)c3nc[nH]c3c2)CC1	45.6
c1cnc(N2CCN(CCc3ccc4nc[nH]c4c3)CC2)nc1	> 1000
COc1ccccc1N1CCN(CCc2cc(Br)c3nc[nH]c3c2)CC1	1.4
Clc1ccccc1N1CCN(CCc2ccc3nc[nH]c3c2)CC1	243
COc1ccccc1N1CCN(CCc2cc(Cl)c3nc[nH]c3c2)CC1	5.2
FC(F)(F)c1cccc(N2CCN(CCc3ccc4nc[nH]c4c3)CC2)c1	33
Brc1cc(CCN2CCN(c3ncccn3)CC2)cc2[nH]cnc12	129
Clc1cc(CCN2CCN(c3ncccn3)CC2)cc2[nH]cnc12	530
COc1ccccc1N1CCN(CCc2ccc3nc[nH]c3c2)CC1	20.3
Clc1cc(CCN2CCN(c3ccccc3)CC2)cc2[nH]cnc12	89.6
c1ccc(N2CCN(CCc3ccc4nc[nH]c4c3)CC2)cc1	197
FC(F)(F)c1cccc(N2CCN(CCc3cc(Br)c4nc[nH]c4c3)CC2)c1	0.14
Clc1ccccc1N1CCN(CCc2cc(Br)c3nc[nH]c3c2)CC1	89.6
